Measured values: PMC9804882 (Chemmedchem, 2022)

Experiments:
[1] = biological target: T1, labeled rabbit muscle actin (Oryctolagus cuniculus, UniProt P68135); assay: In vitro actin depolymerization assay; type: biochemical; details: 5 μM, added after 1 h polymerization
Summary of the method: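 Labeled rabbit muscle actin first polymerized for 1 h under polymerization-assay conditions. Test compound (5 μM) then added, and fluorescence (ex/em 365/410 nm) monitored kinetically for another hour at room temperature. DMSO vehicle; latrunculin A and cytochalasin B (5 μM) as controls; three separate tests.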

[2] = biological target: T1, labeled rabbit muscle actin; assay: In vitro actin polymerization assay; type: biochemical; details: 5 μM; for actin polymerization curve, RFU reached (lowest point/plateau): CTRL about 37,000 RFU
Summary of the method: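 Labeled rabbit muscle actin incubated with test compound (5 μM) using a commercial polymerization kit. DMSO as negative control; latrunculin A and cytochalasin B (5 μM) as reference agents. Filament assembly followed by fluorescence (ex/em 365/410 nm) in kinetic mode for 1 h at room temperature; curves representative of three separate tests.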

MCF‐10A cells = assay: MTT assay, cytotoxicity on normal cells; type: cell-based, human; details: 72 h
Summary of the method: (§1)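 Cells seeded in 48-well plates and serum-starved. They were then exposed for 72 h to test compound dissolved in DMSO over 0.1–200 μM, with viability read by MTT. IC50 calculated from concentration–response data; experiments in triplicate, reported as mean ± SD.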

MDA‐MB‐231 cells = assay: MTT assay; type: cell-based, human
Summary of the method: as §1

MCF‐7 cells [3] = assay: MTT assay; type: cell-based, human
Summary of the method: as §1

[4] = tested on: Enterococcus faecalis (ATCC 19433); assay: MIC determination, broth dilution; type: cell-based; details: E. faecalis ATCC 19433, broth dilution, 37 °C 18 h
Summary of the method: (§2)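 Broth dilution per CLSI. Overnight LB cultures diluted to 4000 CFU/mL in 96-well plates, then exposed to test compound at 1, 5, 10, 20, 50 or 100 μg/mL for 18 h at 37 °C. Growth read at 600 nm against DMSO-vehicle growth control; compound-only sterility control; ampicillin as strain-sensitivity control. MIC: lowest concentration inhibiting visible growth; MBC: lowest fully bactericidal concentration. Five experiments, each in triplicate.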

[5] = tested on: Escherichia coli (ATCC 25922); assay: MIC determination, broth dilution; type: cell-based; details: E. coli ATCC 25922, broth dilution, 37 °C 18 h
Summary of the method: as §2

[6] = tested on: Staphylococcus aureus (ATCC 23235); assay: MIC determination, broth dilution; type: cell-based; details: S. aureus ATCC 23235, broth dilution, 37 °C 18 h
Summary of the method: as §2

[7] = tested on: Gram‐positive and Gram‐negative bacteria (E. coli, S. aureus, E. faecalis); assay: MBC determination and ampicillin control, broth dilution, all strains; type: cell-based; details: all strains used, standard antibiotic control
Summary of the method: as §2

MCF‐7 cells [8] = assay: TUNEL assay; type: cell-based, human; details: MCF‐7, 24 h, at IC50 value
recombinant human topo I = biological target: T2, recombinant human topo I (Homo sapiens, UniProt P11387); assay: Human topoisomerase I relaxation assay; type: biochemical; details: 1 μM, supercoiled pHOT1 substrate
T2 sequence (P11387 1-765): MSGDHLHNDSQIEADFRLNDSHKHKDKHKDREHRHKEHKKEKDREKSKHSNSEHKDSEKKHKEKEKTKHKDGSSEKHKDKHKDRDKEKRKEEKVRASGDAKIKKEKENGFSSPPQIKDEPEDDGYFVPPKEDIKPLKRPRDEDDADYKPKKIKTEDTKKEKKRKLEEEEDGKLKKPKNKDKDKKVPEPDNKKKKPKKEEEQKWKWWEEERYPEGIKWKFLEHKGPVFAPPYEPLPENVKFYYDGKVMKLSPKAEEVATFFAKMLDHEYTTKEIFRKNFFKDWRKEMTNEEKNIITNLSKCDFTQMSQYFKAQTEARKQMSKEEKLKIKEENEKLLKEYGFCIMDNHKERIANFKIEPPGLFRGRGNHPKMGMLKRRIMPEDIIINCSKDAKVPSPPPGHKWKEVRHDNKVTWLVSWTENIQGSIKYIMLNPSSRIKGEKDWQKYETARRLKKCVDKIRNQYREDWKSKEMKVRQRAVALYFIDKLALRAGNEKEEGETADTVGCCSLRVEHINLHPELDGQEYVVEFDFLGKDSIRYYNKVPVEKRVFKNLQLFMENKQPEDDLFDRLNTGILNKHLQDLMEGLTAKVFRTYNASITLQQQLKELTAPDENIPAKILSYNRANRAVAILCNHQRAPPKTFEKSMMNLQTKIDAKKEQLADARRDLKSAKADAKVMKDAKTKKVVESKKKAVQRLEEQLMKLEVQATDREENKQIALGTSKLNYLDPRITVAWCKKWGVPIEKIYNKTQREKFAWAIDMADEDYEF
Summary of the method: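 Supercoiled pHOT1 (0.25 μg) relaxed by 2 U recombinant human topo I, without or with test compound at 1 μM; DMSO vehicle control; relaxed-DNA marker run alongside. Products separated on 1% agarose in 1X TAE without ethidium bromide and visualized on a UV transilluminator.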

MCF‐7 cells [9] = assay: Immunofluorescence analysis of β‐actin; type: cell-based, human; details: MCF‐7, 24 h, IC50 value / 5 μM
human topoisomerase II = human topoisomerase II (Homo sapiens, UniProt P11388); assay: Human topoisomerase II decatenation assay; type: biochemical; details: kDNA substrate
Sequence of human topoisomerase II (P11388 whole entry): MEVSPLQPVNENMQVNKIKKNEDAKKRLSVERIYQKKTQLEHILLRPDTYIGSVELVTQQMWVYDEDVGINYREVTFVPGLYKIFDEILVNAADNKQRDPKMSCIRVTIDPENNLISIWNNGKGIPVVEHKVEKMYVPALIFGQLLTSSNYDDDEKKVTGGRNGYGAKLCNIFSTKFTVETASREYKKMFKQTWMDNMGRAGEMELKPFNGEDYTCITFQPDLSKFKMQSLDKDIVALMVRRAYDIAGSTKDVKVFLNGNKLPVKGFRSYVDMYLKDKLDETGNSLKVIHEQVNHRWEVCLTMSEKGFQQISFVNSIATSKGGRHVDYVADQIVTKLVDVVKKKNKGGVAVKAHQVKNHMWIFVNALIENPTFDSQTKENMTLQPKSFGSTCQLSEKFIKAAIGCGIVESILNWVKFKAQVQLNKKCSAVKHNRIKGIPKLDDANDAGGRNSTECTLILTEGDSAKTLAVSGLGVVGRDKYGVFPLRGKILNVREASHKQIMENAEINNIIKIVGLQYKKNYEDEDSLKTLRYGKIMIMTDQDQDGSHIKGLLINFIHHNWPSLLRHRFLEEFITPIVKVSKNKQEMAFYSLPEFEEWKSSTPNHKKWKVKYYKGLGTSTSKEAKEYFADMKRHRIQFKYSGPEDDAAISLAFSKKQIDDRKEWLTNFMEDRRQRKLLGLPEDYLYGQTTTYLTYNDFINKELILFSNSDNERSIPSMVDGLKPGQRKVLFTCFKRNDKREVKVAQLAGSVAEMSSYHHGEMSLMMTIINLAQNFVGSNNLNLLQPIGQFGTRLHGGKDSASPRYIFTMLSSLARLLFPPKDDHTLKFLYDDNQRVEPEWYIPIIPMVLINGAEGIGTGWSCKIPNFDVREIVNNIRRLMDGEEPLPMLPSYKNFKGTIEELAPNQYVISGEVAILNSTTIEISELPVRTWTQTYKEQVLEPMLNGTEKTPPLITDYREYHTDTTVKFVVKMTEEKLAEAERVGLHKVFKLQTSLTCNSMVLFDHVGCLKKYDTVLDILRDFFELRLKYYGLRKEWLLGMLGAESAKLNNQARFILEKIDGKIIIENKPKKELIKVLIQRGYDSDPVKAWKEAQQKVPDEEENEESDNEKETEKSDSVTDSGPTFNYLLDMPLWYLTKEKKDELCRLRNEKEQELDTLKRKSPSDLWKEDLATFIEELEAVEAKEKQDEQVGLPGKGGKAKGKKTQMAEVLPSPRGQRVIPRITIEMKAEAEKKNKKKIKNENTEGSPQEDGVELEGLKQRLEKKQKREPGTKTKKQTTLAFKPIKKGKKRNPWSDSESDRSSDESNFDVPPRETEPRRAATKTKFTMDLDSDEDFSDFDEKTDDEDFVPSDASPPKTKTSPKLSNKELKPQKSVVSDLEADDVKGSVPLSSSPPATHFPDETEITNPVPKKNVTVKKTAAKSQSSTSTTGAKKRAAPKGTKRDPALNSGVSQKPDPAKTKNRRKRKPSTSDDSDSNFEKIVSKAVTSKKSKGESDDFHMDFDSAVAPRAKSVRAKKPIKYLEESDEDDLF
Summary of the method: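 Decatenation of kinetoplast DNA (0.3 μg) by 3 U human topo II, with test compound at 1 or 10 μM or DMSO vehicle; linear and decatenated kDNA markers included. Gel: 1% agarose in 1X TAE with ethidium bromide (0.5 μg/ml), UV transilluminator read-out.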

[10] = MCF‐10A normal mammary epithelium, MTT

Compound | effect on actin depolymerization [1] | effect on actin polymerization [2] | actin polymerization curve, RFU reached (lowest point/plateau) [2] | IC50 (MCF‐10A cells; [10]) | IC50 (MDA‐MB‐231 cells; MDA‐MB‐231, MTT, 72 h) | IC50 (MCF‐7 cells [3]; MCF‐7, MTT, 72 h) | MIC [4] | MIC [5] | MIC [6] | also measured
C=C1[C@@H](C)[C@H]2[C@H](Cc3ccccc3)NC(=O)[C@]23OC(=O)/C=C/[C@H](O)CCC[C@@H](C)C/C=C/[C@H]3[C@@H]1O [CB, cytochalasin B, reference compound] | no relevant changes in RFU | totally impeded the actin polymerization | approximately 20,000 RFU |  |  |  |  |  |  | actin depolymerization curve, RFU reached ([1]; initial value 28,000 RFU): about 28,000 RFU
N.N.[Cl][Pt][Cl] [Cisplatin, reference compound] |  |  |  | 81.3 ± 0.6 µM | 28.7 ± 0.4 µM | 35.8 ± 0.7 µM |  |  |  | 
COC(Cn1ccn(C)[c]1=[Ag-2][I])c1ccccc1 (stereo not shown) [Compound 3, [N‐methyl,N’‐(2‐metoxy‐2‐phenyl)ethyl‐imidazole‐2‐ylidenesilver(I)] iodide] |  |  |  | > 200 µM | 52.6 ± 0.3 µM | 31.8 ± 0.8 µM | 10 µg/mL | 5 µg/mL | 5 µg/mL | 
C/C1=C/C(=O)O[C@@H]2C[C@@H](CC[C@H](C)/C=C\C=C\CC1)O[C@@](O)([C@@H]1CSC(=O)N1)C2 [Latrunculin A, reference compound] | actin depolymerization has occurred | totally impeded the actin polymerization |  |  |  |  |  |  |  | IC50 (MCF‐10A cells; Homo sapiens, MCF-10A): 0.045 µM; IC50 (MDA‐MB‐231 cells; Homo sapiens, MDA-MB-231, 72 h): 0.024 µM; IC50 (MCF‐7 cells [3]; Homo sapiens, MCF7, 72 h): 0.14 µM
CC1(C)S[C@@H]2[C@H](NC(=O)[C@H](N)c3ccccc3)C(=O)N2[C@H]1C(=O)O [ampicillin, Ampicillin] |  |  |  |  |  |  |  |  |  | strain sensibility to ampicillin [7]: ampicillin‐sensible
[4,5‐dichloro‐[(N‐methyl‐N’(2‐hydroxy‐2‐phenyl‐ethyl)imidazole‐2‐ylidene]silver(I)] acetate [Compound 6] | able to act as a depolymerization inducer | inhibitory activity on the polymerization of G‐actin, higher than that of CB | approximately 13,000 RFU | > 200 µM | 38.1 ± 0.8 µM | 13.2 ± 0.3 µM | 10 µg/mL | 10 µg/mL | 5 µg/mL | apoptosis (green nuclear fluorescence, DNA fragmentation) (MCF‐7 cells [8]): induced apoptosis; inhibition of hTopo I activity (recombinant human topo I): total inhibition of the enzyme activity; actin cytoskeleton organization / cell morphology (MCF‐7 cells [9]): caused comparable disorganization of this structure; inhibition of hTopo II activity (human topoisomerase II; 1 μM): did not produce the enzyme inhibition; inhibition of hTopo II activity (human topoisomerase II; 10 μM): totally inhibit the hTopo II activity; time to reach the lowest point of the polymerization curve [2]: around 12 minutes
